# Results taken from paper PMC3711763 (The Journal of neuroscience : the official journal of the …, 2013).
# Like-named read-outs stand apart in the source and are kept apart here.
# Experiments:
# [1] = system: impulsive action in the 5-CSRT task; details: cited from earlier work
# male Sprague Dawley rats [2] = experiment: spontaneous locomotor activity; assay type: in vivo, rat; details: i.p.
# male Sprague Dawley rats [3] = experiment: 1-choice serial reaction time; assay type: in vivo, rat; details: i.p.; for % Accuracy / % Omissions / Latency to start / Response latency / Time to finish: mean ± SEM; for number of reinforcers earned (combination study) / premature responses (combination study): alone or combined
# How it was run: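 Male Sprague Dawley rats (225–325 g) were housed two per cage and food-restricted to 90% of free-feeding weight. They were trained until stable: >80% accuracy and <20% omissions for five consecutive sessions at the final stage (0.5 s stimulus, 5 s limited hold, 5 s ITI), with <15% variability. Test compound or saline vehicle was given i.p. 15 min pre-session. Data were analysed by one-way repeated-measures ANOVA with Dunnett's test versus saline.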
# 5-HT2AR = 5-HT2AR (Homo sapiens, UniProt P28223); experiment: intracellular calcium release in 5-HT2AR–CHO cells; assay type: cell-based; details: for Cai2+ release, peptide alone, in 5-HT2AR–CHO cells: 15 min, peptide alone (data not shown); for effect on 5-HT-mediated Cai2+ release in 5-HT2AR–CHO cells: 15 min preincubation, 10 nM 5-HT
# circular dichroism = assay type: physicochemical; details: in water; 3L4F 300 μM, 3L4F-F1 100 and 300 μM; three independent trials
# 5-HT2CR = details: for Cai2+ release, peptide alone (unstimulated): no agonist, fluorescence; for effect on 5-HT-evoked Cai2+ release: ANOVA main effect
# [4] = system: 5-HT2CR and PTEN protein expression, 5-HT2CR–CHO cells; experiment: Western blot of protein expression in 5-HT2CR–CHO cells; assay type: cell-based, human 5-HT2CR; CHO cells; details: 1 pM, 15 min preincubation
# How it was run: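 Cells were rinsed in ice-cold Krebs' solution, pelleted, and homogenized in HEPES/EDTA/EGTA/DTT buffer containing protease and phosphatase inhibitors. The membrane pellet from differential centrifugation was resuspended in buffer with 400 mM NaCl and 0.5% NP-40. Protein was quantified by BCA, reduced and heated at 70°C for 20 min, run on 4–12% Bis-Tris SDS-PAGE and transferred to PVDF. Blots were probed with primary antibody overnight and secondary for 45 min, then read by infrared imaging.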
# [5] = system: 5-HT2CR–PTEN complex in VTA; experiment: co-IP of 5-HT2CR–PTEN complex in rat VTA after systemic administration; assay type: in vivo; details: 10 μmol/kg, i.p., killed 5 min later, relative to vehicle (saline)
# [6] = TAT–3L4F 0.1 μmol/kg, WAY163909 1 mg/kg, alone or combined
# [7] = TAT–3L4F 0.1 μmol/kg, WAY163909 1 mg/kg, alone or combined, p < 0.05
# [8] = 0.5 and 1 mg/kg, versus saline, p < 0.05
# [9] = TAT–3L4F 0.3 μmol/kg, WAY163909 0.1 mg/kg, versus saline
# [10] = WAY163909 0.1 mg/kg, combination study
# [11] = 15 min preincubation, Calcium 4 dye
# [12] = 15 min preincubation, 1 nM 5-HT
# [13] = 1 μmol/kg, versus saline, p < 0.05
# [14] = TAT–3L4F 0.3 μmol/kg, combination study
# Chain of 5-HT2AR (P28223 whole entry): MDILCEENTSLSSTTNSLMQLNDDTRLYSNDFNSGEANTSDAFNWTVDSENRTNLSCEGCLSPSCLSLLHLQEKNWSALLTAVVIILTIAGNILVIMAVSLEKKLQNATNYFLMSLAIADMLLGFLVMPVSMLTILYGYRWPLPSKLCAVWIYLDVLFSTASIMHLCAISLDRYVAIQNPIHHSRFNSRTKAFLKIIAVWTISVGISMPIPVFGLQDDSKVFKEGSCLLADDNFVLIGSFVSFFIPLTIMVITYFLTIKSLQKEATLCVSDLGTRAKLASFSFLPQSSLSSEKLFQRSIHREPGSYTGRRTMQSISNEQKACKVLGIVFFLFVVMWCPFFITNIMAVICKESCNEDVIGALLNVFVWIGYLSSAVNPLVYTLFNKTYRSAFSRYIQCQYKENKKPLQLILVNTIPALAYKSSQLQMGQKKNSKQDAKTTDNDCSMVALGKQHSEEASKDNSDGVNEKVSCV
compound,measurement,setting,value
"Cc1cc2c(cc1Cl)N(C(=O)Nc1ccc(Oc3cccnc3C)nc1)CC2.Cl.Cl [SB242084, 6-chloro-5-methyl-1-((2-(2-methylpyrid-3-yloxy)pyrid-5-yl)carbamoyl)indoline dihydrochloride]",impulsive action by premature responses in the 5-CSRT task,"[1]; ref Winstanley et al., 2004b, Fletcher et al., 2007",increase impulsive action
"c1cc2c3c(c1)[C@H]1CCC[C@H]1N3CCNC2 [WAY163909, (7bR, 10aR)-1,2,3,4,8,9,10,10a-octa-hydro-7bH-cyclopenta-(b)(1,4)diazepino (6,7,1hi)indole]","total vertical activity, 70 min (combination study)",male Sprague Dawley rats [2]; [6],No main effect of treatment was observed for vertical activity
same,"vertical activity, 5-min bins (combination study)",male Sprague Dawley rats [2]; [6],No main effect of treatment
same,"central ambulation, 5-min bins (combination study)",male Sprague Dawley rats [2]; [7],significantly reduced central ambulation versus saline at 10 min
same,"peripheral ambulation, 5-min bins (combination study)",male Sprague Dawley rats [2]; [7],significantly reduced peripheral ambulation versus saline at 5 and 10 min
same,"total central ambulation, 70 min (combination study)",male Sprague Dawley rats [2]; [7],but not either ligand alone
same,"total horizontal ambulation, 70 min (combination study)","male Sprague Dawley rats [2]; TAT–3L4F 0.1 μmol/kg, WAY163909 1 mg/kg, alone or combined, versus saline",neither ligands tested alone at chosen doses altered total horizontal ambulation
same,% Accuracy,male Sprague Dawley rats [3]; 0.05 mg/kg,100.52 ± 0.4%
same,% Omissions,male Sprague Dawley rats [3]; 0.05 mg/kg,6.23 ± 1.1%
same,Latency to start,male Sprague Dawley rats [3]; 0.05 mg/kg,0.69 ± 0.2 s
same,Response latency,male Sprague Dawley rats [3]; 0.05 mg/kg,2.75 ± 0.4 s
same,Time to finish,male Sprague Dawley rats [3]; 0.05 mg/kg,933.62 ± 29.4 s
same,% Accuracy,"male Sprague Dawley rats [3]; 0.1 mg/kg, dose-response study",100.72 ± 0.5%
same,% Omissions,"male Sprague Dawley rats [3]; 0.1 mg/kg, dose-response study",5.40 ± 0.9%
same,Latency to start,"male Sprague Dawley rats [3]; 0.1 mg/kg, dose-response study",1.13 ± 0.2 s
same,Response latency,"male Sprague Dawley rats [3]; 0.1 mg/kg, dose-response study",2.57 ± 0.2 s
same,Time to finish,"male Sprague Dawley rats [3]; 0.1 mg/kg, dose-response study",923.55 ± 16.5 s
same,% Accuracy,male Sprague Dawley rats [3]; 0.2 mg/kg,100.15 ± 0.7%
same,% Omissions,male Sprague Dawley rats [3]; 0.2 mg/kg,6.26 ± 1.6%
same,Latency to start,male Sprague Dawley rats [3]; 0.2 mg/kg,0.85 ± 0.2 s
same,Response latency,male Sprague Dawley rats [3]; 0.2 mg/kg,2.84 ± 0.4 s
same,Time to finish,male Sprague Dawley rats [3]; 0.2 mg/kg,941.12 ± 34.9 s
same,% Accuracy,male Sprague Dawley rats [3]; 0.5 mg/kg,100.61 ± 0.4%
same,% Omissions,male Sprague Dawley rats [3]; 0.5 mg/kg,5.85 ± 0.9%
same,Latency to start,male Sprague Dawley rats [3]; 0.5 mg/kg,0.62 ± 0.1 s
same,Response latency,male Sprague Dawley rats [3]; 0.5 mg/kg,2.54 ± 0.2 s
same,Time to finish,male Sprague Dawley rats [3]; 0.5 mg/kg,926.23 ± 17.3 s
same,% Accuracy,male Sprague Dawley rats [3]; 1 mg/kg,101.48 ± 0.6%
same,% Omissions,male Sprague Dawley rats [3]; 1 mg/kg,8.94 ± 0.7%
same,Latency to start,male Sprague Dawley rats [3]; 1 mg/kg,1.11 ± 0.2 s
same,Response latency,male Sprague Dawley rats [3]; 1 mg/kg,3.06 ± 0.4 s
same,Time to finish,male Sprague Dawley rats [3]; 1 mg/kg,981.14 ± 33.7 s
same,number of reinforcers earned,male Sprague Dawley rats [3]; [8],increased the number of reinforcers earned versus saline
same,premature responses,male Sprague Dawley rats [3]; [8],decreased premature responses versus saline
same,number of reinforcers earned (combination study),male Sprague Dawley rats [3]; [9],Neither 0.3 μmol/kg TAT–3L4F nor 0.1 mg/kg WAY163909 alone altered the number of reinforcers earned versus saline
same,premature responses (combination study),male Sprague Dawley rats [3]; [9],Neither 0.3 μmol/kg TAT–3L4F nor 0.1 mg/kg WAY163909 alone altered premature responses
same,% Accuracy,male Sprague Dawley rats [3]; [10],100.21 ± 0.8%
same,% Omissions,male Sprague Dawley rats [3]; [10],5.45 ± 1.0%
same,Latency to start,male Sprague Dawley rats [3]; [10],1.11 ± 0.3 s
same,Response latency,male Sprague Dawley rats [3]; [10],2.83 ± 0.5 s
same,Time to finish,male Sprague Dawley rats [3]; [10],948.78 ± 37.7 s
same,additional measures of task performance,"male Sprague Dawley rats [3]; accuracy, motivation, motility indices","did not alter additional measures of task performance, including accuracy, motivation, or motility indices"
same,impulsive action by premature responses in the 5-CSRT task,"[1]; ref Navarra et al., 2008",potently suppress
Ac-PNQDQNAR-NH2 [3L4F-F1],"Cai2+ release, peptide alone, in 5-HT2AR–CHO cells",5-HT2AR,did not induce Cai2+ release
same,effect on 5-HT-mediated Cai2+ release in 5-HT2AR–CHO cells,5-HT2AR,did not induce Cai2+ release or alter Cai2+ release evoked by 10 nM 5-HT
same,CD signal at 222 nm,circular dichroism,shallow inflection point at 222 nm
same,α-helix content by CD,circular dichroism,10–30%
same,"Cai2+ release, peptide alone (unstimulated)",5-HT2CR; [11],did not induce Cai2+ release
same,concentrations that significantly increased Cai2+ release versus 1 nM 5-HT,"5-HT2CR; 15 min preincubation, 1 nM 5-HT, Calcium 4 dye, FlexStation3, p < 0.05",10 ^−13 to 10 ^−9 M
Ac-PNQDQNARRRKKKERR-NH2 [3L4F],membrane protein expression levels of 5-HT2CR or PTEN,[4],unchanged
same,"Cai2+ release, peptide alone, in 5-HT2AR–CHO cells",5-HT2AR,nor did it alter Cai2+ release when tested alone
same,effect on 5-HT-mediated Cai2+ release in 5-HT2AR–CHO cells,5-HT2AR,did not potentiate 5-HT-mediated (10 nM) Cai2+ release
same,CD signal at 222 nm,circular dichroism,clear inflection point at 222 nm
same,α-helix content by CD,circular dichroism,< 50%
same,cellular entry without TAT conjugation,5-HT2CR,TAT conjugation is not necessary for cellular entry
same,Emax of 5-HT-evoked Cai2+ release in presence of peptide,"5-HT2CR; 1 pM peptide, 15 min, 5-HT concentration response, p < 0.05",120.7 % of maximal response for 5-HT
same,"Cai2+ release, peptide alone (unstimulated)",5-HT2CR; [11],did not alter unstimulated Cai2+ release
Ac-QNARRRKK-NH2 [3L4F-F2],"Cai2+ release, peptide alone, in 5-HT2AR–CHO cells",5-HT2AR,did not induce Cai2+ release
same,effect on 5-HT-mediated Cai2+ release in 5-HT2AR–CHO cells,5-HT2AR,did not induce Cai2+ release or alter Cai2+ release evoked by 10 nM 5-HT
same,"Cai2+ release, peptide alone (unstimulated)",5-HT2CR; [11],did not induce Cai2+ release
same,effect on 5-HT-evoked Cai2+ release,5-HT2CR; [12],No main effect
Ac-RRKKKERR-NH2 [3L4F-F3],"Cai2+ release, peptide alone, in 5-HT2AR–CHO cells",5-HT2AR,did not induce Cai2+ release
same,effect on 5-HT-mediated Cai2+ release in 5-HT2AR–CHO cells,5-HT2AR,did not induce Cai2+ release or alter Cai2+ release evoked by 10 nM 5-HT
same,"Cai2+ release, peptide alone (unstimulated)",5-HT2CR; [11],did not induce Cai2+ release
same,effect on 5-HT-evoked Cai2+ release,5-HT2CR; [12],No main effect
Ac-YGRKKRRQRRRPNPDQKPRRKKKEKR-NH2 [rat TAT–3L4F],"intensity of PTEN immunoreactive band after IP for 5-HT2CR, VTA",[5],attenuated relative to vehicle (saline) treatment
same,effect across multiple activity measures,"male Sprague Dawley rats [2]; 0.1 μmol/kg, alone",ineffective across multiple activity measures
same,"horizontal ambulation, 5-min bins","male Sprague Dawley rats [2]; 1 μmol/kg, 15 min before test, versus saline, p < 0.05","significantly reduced horizontal ambulation versus saline at 5, 10, and 15 min"
same,"total horizontal ambulation, 70 min",male Sprague Dawley rats [2]; [13],significantly reduced total horizontal ambulation versus saline
same,"total peripheral ambulation, 70 min",male Sprague Dawley rats [2]; [13],significantly reduced peripheral ambulation versus saline
same,"central ambulation, 5-min bins",male Sprague Dawley rats [2]; 0.1 or 1 μmol/kg,No main effect of treatment
same,"vertical activity, 5-min bins",male Sprague Dawley rats [2]; 0.1 or 1 μmol/kg,No main effect of treatment
same,"total vertical activity, 70 min (combination study)",male Sprague Dawley rats [2]; [6],No main effect of treatment was observed for vertical activity
same,"vertical activity, 5-min bins (combination study)",male Sprague Dawley rats [2]; [6],No main effect of treatment
same,"total central ambulation, 70 min (combination study)",male Sprague Dawley rats [2]; [7],but not either ligand alone
same,number of reinforcers earned (combination study),male Sprague Dawley rats [3]; [9],Neither 0.3 μmol/kg TAT–3L4F nor 0.1 mg/kg WAY163909 alone altered the number of reinforcers earned versus saline
same,premature responses (combination study),male Sprague Dawley rats [3]; [9],Neither 0.3 μmol/kg TAT–3L4F nor 0.1 mg/kg WAY163909 alone altered premature responses
same,% Accuracy,male Sprague Dawley rats [3]; [14],98.69 ± 0.6%
same,% Omissions,male Sprague Dawley rats [3]; [14],4.77 ± 1.0%
same,Latency to start,male Sprague Dawley rats [3]; [14],1.00 ± 0.6 s
same,Response latency,male Sprague Dawley rats [3]; [14],2.19 ± 0.2 s
same,Time to finish,male Sprague Dawley rats [3]; [14],875.10 ± 15.3 s
